In data set [1] the test system is Ostertagia spp. The data set can be described thus: FECR by genus from coprocultures, naturally parasitized calves. Format: in vivo.
Data set [2] deals with Haemonchus spp. The data set can be described thus: FECR by genus from coprocultures, naturally parasitized calves. Format: in vivo. The gist of the method:
(§1)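 Male Aberdeen Angus calves, 9–11 months, naturally infected, ≥100 EPG on day −1, were ranked by EPG and randomised to groups of 15 per farm. Dosing was oral 2.5 mg/kg or SC 0.2 or 3.75 mg/kg. Rectal faeces on day −1 and day 15 were read by modified McMaster (10 EPG sensitivity). Coprocultures used 10 g faeces; ~100 Baermann L3 were identified per sample. Genus efficacy used group mean EPG […] that genus's L3 proportion.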

Data set [3] deals with GI nematodes resistant to IVM and RBZ. The data set can be described thus: Faecal egg count reduction test. It is filed as in vivo. The conditions noted are these: for EPG Counts Day 15: arithmetic mean, n = 15. In short, it runs like this: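 Naturally infected male Aberdeen Angus calves, 9–11 months, ≥100 EPG on day −1; 15 per group, allocated by EPG ranking. Herds were levamisole-treated beforehand, then grazed ≥2 months on-farm. Dosing was oral 2.5 mg/kg or SC 0.2 or 3.75 mg/kg. Rectal faeces on day −1 and day 15 were read by modified McMaster (10 EPG). FECR (%) = 100(1 − T2/T1), using arithmetic group mean EPG; 95% CI by the Coles method.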

Data set [4] deals with Oesophagostomum spp. The data set can be described thus: FECR by genus from coprocultures, naturally parasitized calves. Format: in vivo. In short, it runs like this: as §1
Data set [5] concerns Cooperia spp. The description is as above. Format: in vivo. In short, it runs like this:
as §1

Data set [6] has as its system Oesophagostomum. The note with it: sheep, cited from earlier work; for reduction of Oesophagostomum: 2009.
For data set [7] the following is noted: sheep, ref Lifschitz et al., 2014; cited from earlier work.
Data set [8] in a line: Adverse events in treated cattle. Format: in vivo. The note with it: cattle treated with MNP oral 2.5 mg/kg.
Data set [9] is described as follows: Plasma pharmacokinetics after oral administration of MNP to parasitized calves. Format: in vivo. The gist of the method:
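Eight calves on Farm 1 received a single oral 2.5 mg/kg dose. Jugular heparinised blood was drawn pre-dose, at 2–10 h and days 1–9; plasma was stored at −20 °C. Acetonitrile extraction, N2 evaporation, then C18 HPLC-UV at 230 nm (acetonitrile:methanol:water 60:8:32, 0.8 mL/min) quantified parent and sulphone metabolite. Calibration 4–400 ng/mL; LOQ 4 ng/mL. Non-compartmental analysis: observed Cmax, trapezoidal AUC extrapolated to infinity, moment-based MRT; mean ± SD.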

For data set [10] the following is noted: liver metabolism, sheep compared to cattle, ref Ballent et al., 2016; cited from earlier work.

Where two headings read alike, the source gives them in different places. Marks after values point to notes of the source that are not given here.

On to `CC[C@H](C)[C@H]1O[C@]2(CC[C@@H]1C)C[C@@H]1C[C@@H](C/C=C(\C)[C@@H](O[C@H]3C[C@H](OC)[C@@H](O[C@H]4C[C@H](OC)[C@@H](O)[C@H](C)O4)[C@H](C)O3)[C@@H](C)/C=C/C=C3\CO[C@@H]4[C@H](O)C(C)=C[C@@H](C(=O)O1)[C@]34O)O2` [IVM, ivermectin], for which the “FECR Day 15” value is given as 100% in data set [1] (Farm 1); 100% in data set [1] (Farm 2); 100% in data set [1] (Farm 3); 19% in data set [2] (Farm 1); 100% in data set [2] (Farm 2); 0% in data set [2] (Farm 3). The “FECR Day 15” value is listed as 100% in [4] (Farm 1); 100% in [4] (Farm 2); 100% in [4] (Farm 3); 80% in data set [5] (Farm 1); 56% in data set [5] (Farm 2); 43% in data set [5] (Farm 3). For the same compound, the “EPG Counts Day 15” value is given as 269^b (0–1060) EPG in data set [3] (Farm 1, 15 days post-treatment); 111^b (0–320) EPG in data set [3] (Farm 2, 15 days post-treatment); 362^b (20–1520) EPG in data set [3] (Farm 3, 15 days post-treatment).

`C[C@](C#N)(COc1cc(C#N)ccc1C(F)(F)F)NC(=O)c1ccc(SC(F)(F)F)cc1` [MNP, monepantel]: the “FECR Day 15” value turned out to be 100% in data set [1] (Farm 1); 100% in data set [1] (Farm 2); 99% in data set [1] (Farm 3); 100% in data set [2] (Farm 1); 100% in data set [2] (Farm 2); 100% in data set [2] (Farm 3). For the same compound, the “FECR Day 15” value in [4] (Farm 1) amounted to 74%; in data set [4] (Farm 2), 22%; in [4] (Farm 3), 64%; in data set [5] (Farm 1), 100%; in data set [5] (Farm 2), 100%; in data set [5] (Farm 3), 100%. Also, the “efficacy (FECR) across farms” value in data set [1] (Farms 1-3 together), in data set [2] (Farms 1-3 together) and in data set [5] (Farms 1-3 together) was 100% in each case. The “reduction of Oesophagostomum” value in data set [6] (ref Bustamante et al.) is 61.9%; in data set [6] (ref Sager et al.), 88%. The “efficacy against Oesophagostomum” value in [6] (ref Hosking et al. (2009)) is “below 90%”. Besides, in data set [7], the “concentration of MNP in the large intestine mucosa” value is 225 ng/g. The “concentration of MNP in the small intestine mucosa, duodenum” value in [7] was 762 ng/g. Moreover, the “concentration of MNP in the small intestine mucosa, ileum” value in data set [7] is listed as 562 ng/g. Moreover, the adverse events result in data set [8] was “no adverse events were observed”. For the same compound, the “EPG Counts Day 15” value in data set [3] (Farm 1, 15 days post-treatment) was 5.6a (0–20) EPG; in data set [3] (Farm 2, 15 days post-treatment), 8a (0–20) EPG; in data set [3] (Farm 3, 15 days post-treatment), 7a (0–20) EPG. Moreover, the “overall efficacy (FECR) across farms” value in data set [3] (Farms 1, 2 and 3 together, day 15) was 96–99%. Moreover, the “time post-administration up to which analyte was measured/recovered in plasma” value in data set [9] (MNP oral 2.5 mg/kg, calves, LOQ 4 ng/mL) is recorded as “up to 120 h”. Also, the exposure (AUC) (commonly the area under the concentration-time curve, a measure of exposure) in data set [9] (bovine, plasma, po, 2.5 mg/kg) was 1710 ± 651 ng·h/mL. In addition, in data set [9] (bovine, plasma, po, 2.5 mg/kg), the total exposure AUC(0-inf) (commonly total exposure, with the tail of the curve extrapolated) amounted to 2170 ± 783 ng·h/mL. For the same compound, the maximum concentration (Cmax) – broadly, the peak of the concentration-time curve – in data set [9] (bovine, plasma, po, 2.5 mg/kg) is 21.5 ± 4.62 ng/mL. Moreover, the mean residence time (MRT) (usually a mean duration of stay, worked out from the concentration-time curve) in data set [9] (bovine, plasma, po, 2.5 mg/kg) is 112 ± 40.8 h. Moreover, the time of peak concentration (Tmax) – broadly, the time at which the peak concentration occurs – in [9] (bovine, plasma, po, 2.5 mg/kg) was 8 ± 1.51 h. The half-life (as a rule, the time in which the quantity being followed falls by half) in data set [9] (bovine, plasma, po, 2.5 mg/kg) was 81 ± 31 h. Moreover, the “rate of MNP conversion into MNPSO2” value in data set [10] is on record as “five-fold higher in sheep compared to cattle”.

With `CCC[S+]([O-])c1ccc2[nH]c(NC(=O)OC)nc2c1` (centres unmarked) [RBZ, ricobendazole], the “FECR Day 15” value in data set [1] (Farm 2) came to 100%; in data set [1] (Farm 3), 0%; in data set [2] (Farm 1) it was 99%; in [2] (Farm 2) it was 95%; in [2] (Farm 3), 98%; in data set [4] (Farm 1), 100%. Further, the “FECR Day 15” value in data set [4] (Farm 2) is recorded as 100%; in data set [4] (Farm 3), 100%; in data set [5] (Farm 1), 86%; in data set [5] (Farm 2) it was 99%; in [5] (Farm 3), 54%. Also, the “efficacy (FECR) on Farms 1 and 3” value in [1] (Farms 1 and 3, stated jointly with Cooperia spp.) was “below 90%”. The “EPG Counts Day 15” value in [3] (Farm 1, 15 days post-treatment) is on record as 31^a (0–120) EPG; in data set [3] (Farm 2, 15 days post-treatment) it was 3^a (0–20) EPG; in data set [3] (Farm 3, 15 days post-treatment), 115^b (0–320) EPG. For the same compound, the “95% lower confidence interval of FECR” value in data set [3] (Farm 1, day 15) is listed as “less than 90%”.
